Source: ChEMBL document CHEMBL1143797, “Synthesis, characterization and in vitro biological studies of novel cyano derivatives of N-alkyl and N-aryl piperazine” (2007)
≈ marks a conversion by molar mass, not a printed value. Calls of active or inactive are those of the source. The calls are words filed in the database; no cut-off is given here.

Tests used:
Escherichia coli [1] = assay: Antibacterial activity against Escherichia coli MTCCB 1652 after 18-20 hrs by broth dilution method; type: functional
Outline: (§1)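 MIC was found by microbroth dilution in Mueller-Hinton broth with serial two-fold compound dilutions. The inoculum came from a 4–6 h broth culture adjusted to 0.5 McFarland, then diluted in broth to a final 3 × 10⁶ cfu/ml.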

Pseudomonas aeruginosa [2] = assay: Antibacterial activity against Pseudomonas aeruginosa MTCCB 741 at 30 ug/disc after 48 hrs by disc diffusion method; type: functional; details: for zone of inhibition at 30 µg/disc: read-out: IZ
Outline: (§2)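 Compound-impregnated discs were placed on agar plates pre-inoculated with the bacterial strain and incubated at 37 °C. Zones of inhibition around the discs were read at 48 h. Gentamicin served as the standard control, alongside a solvent-only (DMSO) disc.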

[3] = system: Staphylococcus epidermidis; assay: Antibacterial activity against Staphylococcus epidermidis MTCCB 1824 after 18-20 hrs by broth dilution method; type: functional; outline: as §1
Staphylococcus aureus [4] = assay: Antibacterial activity against Staphylococcus aureus MTCCB 737 after 18-20 hrs by broth dilution method; type: functional; outline: as §1
Pseudomonas aeruginosa [5] = assay: Antibacterial activity against Pseudomonas aeruginosa MTCCB 741 after 18-20 hrs by broth dilution method; type: functional; outline: as §1
Escherichia coli [6] = assay: Antibacterial activity against Escherichia coli MTCCB 1652 at 30 ug/disc after 48 hrs by disc diffusion method; type: functional; details: for zone of inhibition at 30 µg/disc: read-out: IZ; outline: as §2
Staphylococcus aureus [7] = assay: Antibacterial activity against Staphylococcus aureus MTCCB 737 at 30 ug/disc after 48 hrs by disc diffusion method; type: functional; details: for zone of inhibition at 30 µg/disc: read-out: IZ; outline: as §2
[8] = system: Staphylococcus epidermidis; assay: Antibacterial activity against Staphylococcus epidermidis MTCCB 1824 at 30 ug/disc after 48 hrs by disc diffusion method; type: functional; details: for zone of inhibition at 30 µg/disc: read-out: IZ; outline: as §2
Aspergillus flavus [9] = assay: Antifungal activity against Aspergillus flavus ITCC 5192 by disc diffusion method; type: functional
Outline: (§3)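 Agar plates inoculated with Aspergillus spores; sterile 5.0 mm filter-paper discs loaded with test compound over a range of 750–1.46 (unit as printed unclear) and placed on the surface. Incubated at 37 °C; zones read at 24, 48 and 96 h. MIC was taken as the lowest concentration giving an inhibition zone of at least 6.0 mm diameter.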

Aspergillus niger [10] = assay: Antifungal activity against Aspergillus niger ITCC 5405 by percentage spore germination inhibition method; type: functional
Outline: (§4)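 Compound serially double-diluted in culture medium in 96-well plates, triplicate wells per concentration. Each well inoculated with spore suspension of about 100 ± 5 spores and incubated at 37 °C for 16 h. Germinated and non-germinated spores counted by inverted microscope. MIC90 is the lowest concentration giving >90% inhibition of spore germination.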

Aspergillus niger [11] = assay: Antifungal activity against Aspergillus niger ITCC 5405 by disc diffusion method; type: functional; outline: as §3
Aspergillus niger [12] = assay: Antifungal activity against Aspergillus niger ITCC 5405 by micro-broth dilution method; type: functional
Aspergillus flavus [13] = assay: Antifungal activity against Aspergillus flavus ITCC 5192 by percentage spore germination inhibition method; type: functional; outline: as §4
Aspergillus fumigatus [14] = assay: Antifungal activity against Aspergillus fumigatus ITCC 4517 by disc diffusion method; type: functional; outline: as §3
Aspergillus fumigatus [15] = assay: Antifungal activity against Aspergillus fumigatus ITCC 4517 by percentage spore germination inhibition method; type: functional; outline: as §4
HeLa = assay: Cytotoxicity against Hela cells at 30 ug after 48 hrs by MTT assay relative to gentamicin; type: functional, Homo sapiens
Outline: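 HeLa cells were grown in DMEM with 10% heat-inactivated FBS and penicillin-streptomycin at 37 °C, 5% CO₂, seeded at 8 × 10³ cells/well and allowed 16 h to adhere. They were exposed to compound in serum-free DMEM for 4 h, then kept 48 h in growth medium. MTT was added for 2 h, formazan was dissolved in isopropanol/0.06 M HCl/0.5% SDS, and A540 was read. Viability is % of untreated cells, with gentamicin as comparator.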

Aspergillus fumigatus [16] = assay: Antifungal activity against Aspergillus fumigatus ITCC 4517 by micro-broth dilution method; type: functional
Aspergillus flavus [17] = assay: Antifungal activity against Aspergillus flavus ITCC 5192 by micro-broth dilution method; type: functional

Compound	MIC (Escherichia coli [1]) [µg/mL]	zone of inhibition at 30 µg/disc (Pseudomonas aeruginosa [2]) [mm]	MIC [3] [µg/mL]	MIC (Staphylococcus aureus [4]) [µg/mL]	MIC (Pseudomonas aeruginosa [5]) [µg/mL]	zone of inhibition at 30 µg/disc (Escherichia coli [6]) [mm]	zone of inhibition at 30 µg/disc (Staphylococcus aureus [7]) [mm]	zone of inhibition at 30 µg/disc [8] [mm]	Activity (Aspergillus niger [10])	Activity (Aspergillus niger [11])	Activity (Aspergillus niger [12])	MIC (Aspergillus flavus [13]) [µg/mL]	MIC (Aspergillus fumigatus [15]) [µg/mL]	MIC (Aspergillus fumigatus [16]) [µg/mL]	MIC (Aspergillus flavus [17]) [µg/mL]	other results
COc1ccccc1N1CCN(CC#N)CC1	310 (≈ 1340 µM)	8	625 (≈ 2700 µM)	625 (≈ 2700 µM)	625 (≈ 2700 µM)	10	9	8								
N#CCCN1CCN(CCO)CC1	39.1 (≈ 213 µM)	15	310 (≈ 1690 µM)	19.5 (≈ 106 µM)	39.1 (≈ 213 µM)	15	18	11	inactive	inactive	inactive					Activity (Aspergillus flavus [9]): inactive; Activity (Aspergillus flavus [13]): inactive; Activity (Aspergillus fumigatus [14]): inactive; Activity (Aspergillus fumigatus [15]): inactive; Activity (HeLa): 60%; Activity (Aspergillus fumigatus [16]): inactive; Activity (Aspergillus flavus [17]): inactive
N#CCCN1CCN(CCC#N)CC1	625 (≈ 3250 µM)	11	625 (≈ 3250 µM)	310 (≈ 1610 µM)	156 (≈ 813 µM)	10	11	9	inactive	inactive	inactive					Activity (Aspergillus flavus [9]): inactive; Activity (Aspergillus flavus [13]): inactive; Activity (Aspergillus fumigatus [14]): inactive; Activity (Aspergillus fumigatus [16]): inactive; Activity (Aspergillus flavus [17]): inactive
CN1CCN(CCC#N)CC1	39.1 (≈ 255 µM)	19	156 (≈ 1020 µM)	310 (≈ 2030 µM)	19.5 (≈ 127 µM)	18	10	11	inactive	inactive	inactive					Activity (Aspergillus flavus [9]): inactive; Activity (Aspergillus flavus [13]): inactive; Activity (Aspergillus fumigatus [14]): inactive; Activity (Aspergillus fumigatus [15]): inactive; Activity (Aspergillus fumigatus [16]): inactive; Activity (Aspergillus flavus [17]): inactive
COc1ccccc1N1CCN(CCC#N)CC1	156 (≈ 637 µM)	9	625 (≈ 2550 µM)	156 (≈ 637 µM)	625 (≈ 2550 µM)	11	12	9	inactive	inactive	inactive	500 (≈ 2040 µM)	500 (≈ 2040 µM)	500 (≈ 2040 µM)	1000 (≈ 4080 µM)	
N#CCN1CCN(c2ccccc2)CC1	310 (≈ 1540 µM)	13	156 (≈ 777 µM)	310 (≈ 1540 µM)	156 (≈ 777 µM)	9	10	12				500 (≈ 2480 µM)	250 (≈ 1240 µM)	500 (≈ 2480 µM)	500 (≈ 2480 µM)	MIC (Aspergillus niger [10]): 250 µg/mL (≈ 1240 µM); MIC (Aspergillus niger [12]): 500 µg/mL (≈ 2480 µM); Activity (HeLa): >95%
N#CCN1CCN(c2ccccc2[N+](=O)[O-])CC1																Activity (Pseudomonas aeruginosa [2]): inactive; Activity [3]: inactive; Activity (Staphylococcus aureus [4]): inactive; Activity (Pseudomonas aeruginosa [5]): inactive; Activity (Staphylococcus aureus [7]): inactive; Activity [8]: inactive; Activity (HeLa): 60%
N#CCN1CCN(Cc2ccccc2)CC1	625 (≈ 2900 µM)	13	310 (≈ 1440 µM)	19.5 (≈ 90.6 µM)	156 (≈ 726 µM)	9	18	10	inactive	inactive	inactive					Activity (Aspergillus flavus [9]): inactive; Activity (Aspergillus flavus [13]): inactive; Activity (Aspergillus fumigatus [16]): inactive; Activity (Aspergillus flavus [17]): inactive
N#CCCN1CCN(c2ccccc2)CC1	156 (≈ 726 µM)	9	156 (≈ 726 µM)	156 (≈ 726 µM)	625 (≈ 2900 µM)	12	13	12				250 (≈ 1160 µM)	250 (≈ 1160 µM)	250 (≈ 1160 µM)	500 (≈ 2320 µM)	MIC (Aspergillus niger [10]): 250 µg/mL (≈ 1160 µM); MIC (Aspergillus niger [12]): 500 µg/mL (≈ 2320 µM); Activity (HeLa): 60%
CN1CCN(CC#N)CC1	310 (≈ 2230 µM)	9	625 (≈ 4490 µM)	310 (≈ 2230 µM)	625 (≈ 4490 µM)	12	12	8				250 (≈ 1800 µM)	500 (≈ 3590 µM)	500 (≈ 3590 µM)	500 (≈ 3590 µM)	MIC (Aspergillus flavus [9]): 93.8 µg/disc; MIC (Aspergillus niger [10]): 250 µg/mL (≈ 1800 µM); MIC (Aspergillus niger [11]): 93.7 µg/disc; MIC (Aspergillus niger [12]): 500 µg/mL (≈ 3590 µM)
GENTAMICIN	19.5		19.5	9.8	19.5											inhibition zone (IZ) (Pseudomonas aeruginosa [2]): 19 mm; inhibition zone (IZ) (Escherichia coli [6]): 18 mm; inhibition zone (IZ) (Staphylococcus aureus [7]): 20 mm; inhibition zone (IZ) [8]: 18 mm
C[C@@H]1[C@H](O)[C@@H](C)/C=C/C=C/C=C/C=C/C=C/C=C/C=C/[C@H](O[C@@H]2O[C@H](C)[C@@H](O)[C@H](N)[C@@H]2O)C[C@@H]2O[C@](O)(C[C@@H](O)C[C@@H](O)[C@H](O)CC[C@@H](O)C[C@@H](O)CC(=O)O[C@H]1C)C[C@H](O)[C@H]2C(=O)O [AMPHOTERICIN B]												5 (≈ 5.41 µM)	5 (≈ 5.41 µM)	5 (≈ 5.41 µM)	5 (≈ 5.41 µM)	MIC (Aspergillus flavus [9]): 2.5 µg/disc; MIC (Aspergillus niger [10]): 5 µg/mL (≈ 5.41 µM); MIC (Aspergillus niger [11]): 2.5 µg/disc; MIC (Aspergillus niger [12]): 5 µg/mL (≈ 5.41 µM); MIC (Aspergillus fumigatus [14]): 2.5 µg/disc
N#CCCN1CCN(Cc2ccccc2)CC1																Activity (Pseudomonas aeruginosa [2]): inactive; Activity [3]: inactive; Activity (Staphylococcus aureus [4]): inactive; Activity (Pseudomonas aeruginosa [5]): inactive; Activity (Staphylococcus aureus [7]): inactive; Activity [8]: inactive
N#CCCN1CCNCC1																Activity (Pseudomonas aeruginosa [2]): inactive; Activity [3]: inactive; Activity (Staphylococcus aureus [4]): inactive; Activity (Pseudomonas aeruginosa [5]): inactive; Activity (Staphylococcus aureus [7]): inactive; Activity [8]: inactive
